In ChEMBL document CHEMBL1132697, “Dual inhibition of phosphodiesterase 4 and matrix metalloproteinases by an (arylsulfonyl)hydroxamic acid template” (J Med Chem, 1999):

How the values were obtained:
[1] = biological target: 72 kDa type IV collagenase (Homo sapiens, UniProt P08253); assay: Inhibition of matrix metalloprotease-2 (MMP-2), gelatinase-A
Outline: (§1)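 Recombinant human enzymes (MMP-1, MMP-2, MMP-3) were used as the source for the inhibition measurements.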

Interstitial collagenase = biological target: T1, Interstitial collagenase (Homo sapiens, UniProt P03956); assay: Inhibition of matrix metalloprotease-1 (MMP-1), fibroblast collagenase.; outline: as §1
T1 sequence (P03956 whole entry): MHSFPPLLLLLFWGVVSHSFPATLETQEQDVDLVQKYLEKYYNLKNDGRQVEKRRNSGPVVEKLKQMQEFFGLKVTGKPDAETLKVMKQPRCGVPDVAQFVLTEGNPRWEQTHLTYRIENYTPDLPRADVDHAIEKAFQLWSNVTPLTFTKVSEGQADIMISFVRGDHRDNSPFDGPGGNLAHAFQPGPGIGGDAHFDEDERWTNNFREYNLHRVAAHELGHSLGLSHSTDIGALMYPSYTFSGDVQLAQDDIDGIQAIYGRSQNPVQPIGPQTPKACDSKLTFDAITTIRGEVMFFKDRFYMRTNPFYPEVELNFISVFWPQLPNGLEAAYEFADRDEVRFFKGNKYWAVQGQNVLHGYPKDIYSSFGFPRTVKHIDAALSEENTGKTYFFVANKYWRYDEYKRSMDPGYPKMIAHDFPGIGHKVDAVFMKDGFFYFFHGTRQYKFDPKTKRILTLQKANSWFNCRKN

Stromelysin-1 = Stromelysin-1 (Homo sapiens, UniProt P08254); assay: Inhibition of matrix metalloprotease-3 (MMP-3), stromelysin-1; outline: as §1
Sequence of Stromelysin-1 (P08254 whole entry): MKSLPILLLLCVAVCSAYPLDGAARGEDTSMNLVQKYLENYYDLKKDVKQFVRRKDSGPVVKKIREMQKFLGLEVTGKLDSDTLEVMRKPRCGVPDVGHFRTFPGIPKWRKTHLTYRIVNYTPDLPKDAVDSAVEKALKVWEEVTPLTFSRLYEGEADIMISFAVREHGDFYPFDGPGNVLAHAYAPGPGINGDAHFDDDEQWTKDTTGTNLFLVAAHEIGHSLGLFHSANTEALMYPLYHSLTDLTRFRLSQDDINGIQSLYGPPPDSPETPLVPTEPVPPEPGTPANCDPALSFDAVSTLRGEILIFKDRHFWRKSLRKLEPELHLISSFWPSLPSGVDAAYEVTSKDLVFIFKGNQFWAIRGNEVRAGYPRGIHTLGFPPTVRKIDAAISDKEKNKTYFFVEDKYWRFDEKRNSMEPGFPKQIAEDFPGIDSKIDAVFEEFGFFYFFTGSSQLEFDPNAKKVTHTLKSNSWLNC

Sequence of 72 kDa type IV collagenase (P08253 whole entry): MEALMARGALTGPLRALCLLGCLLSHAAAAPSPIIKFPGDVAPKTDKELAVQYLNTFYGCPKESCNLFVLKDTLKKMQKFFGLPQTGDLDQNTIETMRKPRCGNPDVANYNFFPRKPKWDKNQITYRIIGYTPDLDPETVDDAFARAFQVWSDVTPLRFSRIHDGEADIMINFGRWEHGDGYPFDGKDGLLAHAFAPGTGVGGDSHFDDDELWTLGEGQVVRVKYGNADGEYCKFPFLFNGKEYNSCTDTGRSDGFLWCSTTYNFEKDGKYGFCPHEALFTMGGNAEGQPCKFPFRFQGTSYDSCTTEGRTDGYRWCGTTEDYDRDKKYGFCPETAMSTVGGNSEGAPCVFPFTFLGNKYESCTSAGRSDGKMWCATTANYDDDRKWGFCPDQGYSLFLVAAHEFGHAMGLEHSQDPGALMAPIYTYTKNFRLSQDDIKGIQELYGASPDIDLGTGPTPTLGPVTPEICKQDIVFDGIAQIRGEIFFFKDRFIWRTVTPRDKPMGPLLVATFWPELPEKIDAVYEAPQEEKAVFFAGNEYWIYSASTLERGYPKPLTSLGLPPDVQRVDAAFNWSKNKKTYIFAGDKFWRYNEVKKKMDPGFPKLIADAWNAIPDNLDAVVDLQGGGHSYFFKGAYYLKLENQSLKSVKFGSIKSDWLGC

Ki [1]	Ki (Interstitial collagenase)	Ki (Stromelysin-1)	Structure (SMILES)
10 nM	2000 nM	500 nM	COc1ccc(S(=O)(=O)[C@H](CCCCc2ccccc2)[C@@H](C)C(=O)NO)cc1
60 nM	2000 nM	600 nM	COc1ccc(S(=O)(=O)C(CCCCc2ccccc2)C(C)C(=O)NO)cc1 (centres undefined)
50 nM	2000 nM	1000 nM	COc1ccc(S(=O)(=O)C(C)(CCCCc2ccccc2)CC(=O)NO)cc1 (centres undefined)
20 nM	1000 nM	300 nM	COc1ccc(S(=O)(=O)C(CC(=O)NO)Cc2ccccc2)cc1 (centres undefined)
30 nM	4000 nM	200 nM	COc1ccc(S(=O)(=O)C(CCc2ccccc2)CC(=O)NO)cc1 (centres undefined)
> 10000 nM	> 10000 nM	> 10000 nM	COc1ccc(S(=O)(=O)C(CCCCc2ccccc2)CC(=O)NO)cc1OC (centres undefined)
50 nM	2000 nM	600 nM	COc1ccc(S(=O)(=O)C(CCCc2ccccc2)CC(=O)NO)cc1 (centres undefined)
20 nM	5000 nM	700 nM	COc1ccc(S(=O)(=O)C(CCCCc2ccccc2)CC(=O)NO)cc1 (centres undefined)
